# Assay results reported in ChEMBL document CHEMBL1156597, “Structure-activity relationship of kahalalide F synthetic analogues” (J Med Chem, 2008).
# Assays:
# [1] = Cytotoxicity against human HeLa-APL cells after 48 hrs by SRB assay; type: functional
# In short: (§1)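 Cells grown in RPMI 1640 with 10% FBS and penicillin/streptomycin at 37 °C and 5% CO₂, trypsinized, then seeded at 5 × 10³/well. After 18 h drug-free attachment, samples in DMSO/EtOH/PBS (0.5:0.5:99) were added for 48 h continuous exposure. Cells were fixed with cold TCA (1 h, 4 °C) and stained with SRB (10 min). Tris-solubilized stain read at 490 nm. Triplicate wells, mean ± SD; GI₅₀ derived.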
# LoVo [2] = assay: Cytotoxicity against human doxorubicin resistant LoVo cells after 48 hrs by SRB assay; type: functional; settings: for CC50: read-out: LC50 (the source's name); in short: as §1
# LoVo [3] = assay: Cytotoxicity against human LoVo cells after 48 hrs by SRB assay; type: functional; settings: for CC50: read-out: LC50 (the source's name)
# DU-145 = assay: Cytotoxicity against human DU145 cells after 48 hrs by SRB assay; type: functional, cell-based; settings: Homo sapiens, DU-145, 48 h; for CC50: read-out: LC50 (the source's name); in short: as §1
# HeLa = assay: Cytotoxicity against human HeLa cells after 48 hrs by SRB assay; type: functional; settings: for CC50: read-out: LC50 (the source's name); in short: as §1
# [4] = Cytotoxicity against human IGROV-ET cells after 48 hrs by SRB assay; type: functional; settings: for CC50: read-out: LC50 (the source's name); in short: as §1
# SK-BR-3 = assay: Cytotoxicity against human SKBR3 cells after 48 hrs by SRB assay; type: functional; settings: SK-BR-3, 48 h; for CC50: read-out: LC50 (the source's name); in short: as §1
# K562 = assay: Cytotoxicity against human K562 cells after 48 hrs by SRB assay; type: functional; settings: K562, 48 h; for CC50: read-out: LC50 (the source's name); in short: as §1
# SK-MEL-28 = assay: Cytotoxicity against human SK-MEL-28 cells after 48 hrs by SRB assay; type: functional, cell-based; settings: Homo sapiens, SK-MEL-28, 48 h; for CC50: read-out: LC50 (the source's name); in short: as §1
# LNCaP = assay: Cytotoxicity against human LNcaP cells after 48 hrs by SRB assay; type: functional; settings: for CC50: read-out: LC50 (the source's name); in short: as §1
# A549 = assay: Cytotoxicity against human A549 cells after 48 hrs by SRB assay; type: functional, cell-based; settings: Homo sapiens, A549, 48 h; in short: as §1
# HT-29 = assay: Cytotoxicity against human HT29 cells after 48 hrs by SRB assay; type: functional, cell-based; settings: Homo sapiens, HT-29, 48 h; for CC50: read-out: LC50 (the source's name); in short: as §1
# [5] = Cytotoxicity against human IGROV cells after 48 hrs by SRB assay; type: functional; settings: for CC50: read-out: LC50 (the source's name); in short: as §1
# PANC-1 = assay: Cytotoxicity against human PANC1 cells after 48 hrs by SRB assay; type: functional; settings: PANC-1, 48 h; for CC50: read-out: LC50 (the source's name); in short: as §1
smiles,measurement,setting,value
C/C=C1\NC(=O)[C@H](Cc2ccccc2)NC(=O)[C@@H](C(C)C)NC(=O)[C@@H]([C@H](C)CC)NC(=O)[C@H](NC(=O)[C@H](NC(=O)[C@H](CCCNC(=O)CCOCCOCCN)NC(=O)[C@H]2CCCN2C(=O)[C@H](NC(=O)[C@@H](NC(=O)[C@@H](NC(=O)[C@H](NC(=O)CCCC(C)C)C(C)C)[C@@H](C)O)C(C)C)C(C)C)[C@H](C)CC)[C@H](C)OC(=O)[C@H](C(C)C)NC1=O,GI50,[1],515 nM
same,LC50 (concentration giving 50% net cell kill),[1],852 nM
same,TGI,[1],658 nM
same,CC50,LoVo [2],29.5 nM
same,CC50,LoVo [3],301 nM
same,GI50,DU-145,852 nM
same,GI50,DU-145; read-out: GI50,738 nM
same,CC50,DU-145,982 nM
same,GI50,HeLa,711 nM
same,TGI,HeLa,942 nM
same,CC50,HeLa,944 nM
same,GI50,[4],287 nM
same,GI50,[4]; read-out: GI50,195 nM
same,CC50,[4],510 nM
same,TGI,SK-BR-3,235 nM
same,GI50,SK-BR-3; read-out: GI50,248 nM
same,CC50,SK-BR-3,111 nM
same,CC50,K562,159 nM
same,GI50,SK-MEL-28,956 nM
same,GI50,SK-MEL-28; read-out: GI50,952 nM
same,CC50,SK-MEL-28,954 nM
same,CC50,LNCaP,866 nM
same,GI50,A549,595 nM
same,LC50,A549,350 nM
same,GI50,A549; read-out: GI50,4920 nM
same,CC50,HT-29,390 nM
same,GI50,[5],134 nM
same,GI50,[5]; read-out: GI50,176 nM
same,CC50,[5],262 nM
same,GI50,PANC-1,1250 nM
same,TGI,PANC-1,1060 nM
same,CC50,PANC-1,1600 nM
C/C=C1\NC(=O)[C@H](CCC2CCCCC2)NC(=O)[C@@H](C(C)C)NC(=O)[C@@H]([C@@H](C)CC)NC(=O)[C@H](NC(=O)[C@H](NC(=O)[C@H](CCCN)NC(=O)[C@H]2CCCN2C(=O)[C@H](NC(=O)[C@@H](NC(=O)[C@@H](NC(=O)[C@H](NC(=O)CCCC(C)C)C(C)C)[C@@H](C)O)C(C)C)C(C)C)[C@@H](C)CC)[C@@H](C)OC(=O)[C@H](C(C)C)NC1=O,GI50,[1],319 nM
same,LC50 (concentration giving 50% net cell kill),[1],617 nM
same,TGI,[1],499 nM
same,GI50,LoVo [2],224 nM
same,TGI,LoVo [2],258 nM
same,CC50,LoVo [2],296 nM
same,GI50,LoVo [3],266 nM
same,TGI,LoVo [3],282 nM
same,CC50,LoVo [3],298 nM
same,GI50,DU-145,472 nM
same,GI50,DU-145; read-out: GI50,464 nM
same,CC50,DU-145,553 nM
same,GI50,HeLa,304 nM
same,TGI,HeLa,313 nM
same,CC50,HeLa,500 nM
same,GI50,[4],312 nM
same,GI50,[4]; read-out: GI50,232 nM
same,CC50,[4],350 nM
same,TGI,SK-BR-3,205 nM
same,GI50,SK-BR-3; read-out: GI50,165 nM
same,CC50,SK-BR-3,256 nM
same,GI50,K562,1420 nM
same,TGI,K562,1410 nM
same,CC50,K562,1390 nM
same,TGI,SK-MEL-28,1000 nM
same,GI50,SK-MEL-28; read-out: GI50,1020 nM
same,CC50,SK-MEL-28,983 nM
same,GI50,LNCaP,384 nM
same,TGI,LNCaP,625 nM
same,CC50,LNCaP,661 nM
same,GI50,A549,857 nM
same,LC50,A549,959 nM
same,GI50,A549; read-out: GI50,756 nM
same,GI50,HT-29,294 nM
same,TGI,HT-29,352 nM
same,CC50,HT-29,359 nM
same,GI50,[5],372 nM
same,GI50,[5]; read-out: GI50,276 nM
same,CC50,[5],378 nM
same,GI50,PANC-1,1120 nM
same,TGI,PANC-1,1290 nM
same,CC50,PANC-1,1490 nM
C/C=C1\NC(=O)[C@H](Cc2ccccc2)NC(=O)[C@@H](C(C)C)NC(=O)[C@@H]([C@H](C)CC)NC(=O)[C@H](NC(=O)[C@H](NC(=O)[C@H](CCCNC(=O)CCCC[C@@H]2SC[C@@H]3NC(=O)N[C@@H]32)NC(=O)[C@H]2CCCN2C(=O)[C@H](NC(=O)[C@@H](NC(=O)[C@@H](NC(=O)[C@H](NC(=O)CCCC(C)C)C(C)C)[C@@H](C)O)C(C)C)C(C)C)[C@H](C)CC)[C@H](C)OC(=O)[C@H](C(C)C)NC1=O,GI50,[1],985 nM
same,LC50 (concentration giving 50% net cell kill),[1],996 nM
same,TGI,[1],989 nM
same,GI50,LoVo [2],328 nM
same,TGI,LoVo [2],354 nM
same,CC50,LoVo [2],2180 nM
same,GI50,LoVo [3],317 nM
same,TGI,LoVo [3],303 nM
same,CC50,LoVo [3],288 nM
same,GI50,DU-145,836 nM
same,GI50,DU-145; read-out: GI50,854 nM
same,CC50,DU-145,814 nM
same,GI50,HeLa,382 nM
same,TGI,HeLa,580 nM
same,CC50,HeLa,716 nM
same,GI50,[4],488 nM
same,GI50,[4]; read-out: GI50,618 nM
same,CC50,[4],385 nM
same,TGI,SK-BR-3,267 nM
same,GI50,SK-BR-3; read-out: GI50,322 nM
same,CC50,SK-BR-3,90.5 nM
same,CC50,K562,1680 nM
same,GI50,SK-MEL-28,974 nM
same,GI50,SK-MEL-28; read-out: GI50,959 nM
same,CC50,SK-MEL-28,974 nM
same,GI50,LNCaP,816 nM
same,TGI,LNCaP,810 nM
same,CC50,LNCaP,805 nM
same,LC50,A549,128 nM
same,GI50,HT-29,362 nM
same,TGI,HT-29,316 nM
same,CC50,HT-29,164 nM
same,GI50,[5],351 nM
same,GI50,[5]; read-out: GI50,369 nM
same,CC50,[5],342 nM
same,GI50,PANC-1,1990 nM
same,TGI,PANC-1,2360 nM
same,CC50,PANC-1,2010 nM
C/C=C1\NC(=O)[C@H](Cc2ccccc2Cl)NC(=O)[C@@H](C(C)C)NC(=O)[C@@H]([C@H](C)CC)NC(=O)[C@H](NC(=O)[C@H](NC(=O)[C@H](CCCN)NC(=O)[C@H]2CCCN2C(=O)[C@H](NC(=O)[C@@H](NC(=O)[C@@H](NC(=O)[C@H](NC(=O)CCCC(C)C)C(C)C)[C@@H](C)O)C(C)C)C(C)C)[C@H](C)CC)[C@H](C)OC(=O)[C@H](C(C)C)NC1=O,GI50,[1],312 nM
same,LC50 (concentration giving 50% net cell kill),[1],931 nM
same,TGI,[1],533 nM
same,GI50,LoVo [2],44.3 nM
same,TGI,LoVo [2],46.9 nM
same,CC50,LoVo [2],85.1 nM
same,GI50,LoVo [3],43.4 nM
same,TGI,LoVo [3],63.5 nM
same,CC50,LoVo [3],111 nM
same,GI50,DU-145,391 nM
same,GI50,DU-145; read-out: GI50,180 nM
same,CC50,DU-145,670 nM
same,GI50,HeLa,274 nM
same,TGI,HeLa,506 nM
same,CC50,HeLa,889 nM
same,GI50,[4],142 nM
same,GI50,[4]; read-out: GI50,97.3 nM
same,CC50,[4],196 nM
same,GI50,SK-BR-3,56.8 nM
same,GI50,SK-BR-3; read-out: GI50,54.9 nM
same,CC50,SK-BR-3,111 nM
same,GI50,K562,1850 nM
same,TGI,K562,1850 nM
same,CC50,K562,1850 nM
same,GI50,SK-MEL-28,638 nM
same,GI50,SK-MEL-28; read-out: GI50,386 nM
same,CC50,SK-MEL-28,1050 nM
same,GI50,LNCaP,92.8 nM
same,TGI,LNCaP,359 nM
same,CC50,LNCaP,832 nM
same,GI50,A549,659 nM
same,LC50,A549,1040 nM
same,GI50,A549; read-out: GI50,418 nM
same,GI50,HT-29,89 nM
same,TGI,HT-29,113 nM
same,CC50,HT-29,144 nM
same,GI50,[5],118 nM
same,GI50,[5]; read-out: GI50,72.3 nM
same,CC50,[5],204 nM
same,GI50,PANC-1,1510 nM
same,TGI,PANC-1,1700 nM
same,CC50,PANC-1,1700 nM
